The RNAGym collection of RNA variant scans (doi:10.1038/s41586-018-0170-7)

B1: tRNA (parent)
chain: GUUCCGUUGGCGUAAUGGUAACGCGUCUCCCUCCUAAGGAGAAGACUGCGGGUUCGAGUCCCGUACGGAACG

Variants of: B1
Test: yeast fitness, log relative to wild type (ln ratio); higher = fitter; tRNA-Arg(CCU), competitive growth, 37 C, 1 M NaCl
Procedure, shortened: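 BY4742 cells without the chromosomal tRNA-Arg(CCU) gene carried a combinatorial variant library on a HIS3 centromeric plasmid, from two independent transformations. After 4 generations in SC-HIS at 30 °C, pools spent ~6.5 generations (~26.5 h) in SC-HIS 1M NaCl at 37 °C, giving three outputs per input, and 125 bp paired-end Illumina reads counted the variants. Fitness is the natural log of each genotype's generations over the wild type's, with generations taken as OD-scaled log2 output/input frequency weighted by inverse variance across replicates.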

Variant	yeast fitness (ln)
AUUCCGUUGGCGUAAUGGUAACGCGUUUCCCUCCUAAGGAGACGAUUGCGGGUUCGAGUCCCGUAAGGAACG [G1A C27U A43C C46U C66A]	-0.103
GGUCCGUUGGCGUAAUGGUAACGCGUCUCCCUCCUAAGGAGACGACUGCGGGUUCGAGUCCCGUAAGGGGUG [U2G A43C C66A A69G A70G C71U]	-0.235
AGUCCUUUGGCGUAAUGGUAACGCGUUUCCCUCCUAAGGAGAAGAUUGCGGGUUCGAGUCCCGUAUGGAACG [G1A U2G G6U C27U C46U C66U]	-0.271
GUUCCAUUGGCGUAAUGGUAACGCGUCUCCCUCCUAAGGAGACGAUUGCGGGUUCGAGUCCCGUAUGGAUUG [G6A A43C C46U C66U A70U C71U]	-0.268
GCUCCUUUGGCGUAAUGGUAACGCGUCUCCCUCCUAAGGAGACGAUUGCGGGUUCGAGUCCCGUACGGAGUG [U2C G6U A43C C46U A70G C71U]	-0.278
GCUCCAUUGGCGUAAUGGUAACGCGUCUCCCUCCUAAGGAGAAGAUUGCGGGUUCGAGUCCCGUAAGGAGCG [U2C G6A C46U C66A A70G]	-0.016
GGUCCUUUGGCGUAAUGGUAACGCGUCUCCCUCCUAAGGAGACGACUGCGGGUUCGAGUCCCGUAAGGGGUG [U2G G6U A43C C66A A69G A70G C71U]	-0.315
AUUCCUUUGGCGUAAUGGUAACGCGUCUCCCUCCUAAGGAGAAGACUGCGGGUUCGAGUCCCGUAAGGAGCG [G1A G6U C66A A70G]	-0.196
AUUCCAUUGGCGUAAUGGUAACGCGUCUCCCUCCUAAGGAGAAGAUUGCGGGUUCGAGUCCCGUAUGGAGUG [G1A G6A C46U C66U A70G C71U]	-0.0284
GCUCCGUUGGCGUAAUGGUAACGCGUUUCCCUCCUAAGGAGACGAUUGCGGGUUCGAGUCCCGUACGGAUCG [U2C C27U A43C C46U A70U]	-0.14
GCUCCGUUGGCGUAAUGGUAACGCGUUUCCCUCCUAAGGAGACGAUUGCGGGUUCGAGUCCCGUACGGAGCG [U2C C27U A43C C46U A70G]	-0.0098
AGUCCUUUGGCGUAAUGGUAACGCGUCUCCCUCCUAAGGAGAAGAUUGCGGGUUCGAGUCCCGUACGGAGUG [G1A U2G G6U C46U A70G C71U]	-0.257
AUUCCGUUGGCGUAAUGGUAACGCGUCUCCCUCCUAAGGAGAAGACUGCGGGUUCGAGUCCCGUACGGGGUG [G1A A69G A70G C71U]	-0.0385
ACUCCGUUGGCGUAAUGGUAACGCGUCUCCCUCCUAAGGAGAAGAUUGCGGGUUCGAGUCCCGUACGGAUUG [G1A U2C C46U A70U C71U]	-0.0299
GGUCCGUUGGCGUAAUGGUAACGCGUUUCCCUCCUAAGGAGACGACUGCGGGUUCGAGUCCCGUAAGGAGUG [U2G C27U A43C C66A A70G C71U]	-0.257
GGUCCUUUGGCGUAAUGGUAACGCGUUUCCCUCCUAAGGAGACGACUGCGGGUUCGAGUCCCGUACGGAACG [U2G G6U C27U A43C]	-0.107
GUUCCAUUGGCGUAAUGGUAACGCGUUUCCCUCCUAAGGAGACGACUGCGGGUUCGAGUCCCGUACGGAAUG [G6A C27U A43C C71U]	-0.184
GUUCCUUUGGCGUAAUGGUAACGCGUCUCCCUCCUAAGGAGACGAUUGCGGGUUCGAGUCCCGUACGGGAUG [G6U A43C C46U A69G C71U]	-0.234
GGUCCAUUGGCGUAAUGGUAACGCGUUUCCCUCCUAAGGAGAAGAUUGCGGGUUCGAGUCCCGUAUGGGACG [U2G G6A C27U C46U C66U A69G]	-0.215

Variant	yeast fitness (ln)
AGUCCUUUGGCGUAAUGGUAACGCGUCUCCCUCCUAAGGAGACGACUGCGGGUUCGAGUCCCGUAUGGAGUG [G1A U2G G6U A43C C66U A70G C71U]	-0.419
GCUCCGUUGGCGUAAUGGUAACGCGUCUCCCUCCUAAGGAGAAGACUGCGGGUUCGAGUCCCGUAAGGAACG [U2C C66A]	0.0749
ACUCCAUUGGCGUAAUGGUAACGCGUCUCCCUCCUAAGGAGAAGACUGCGGGUUCGAGUCCCGUAUGGAGCG [G1A U2C G6A C66U A70G]	-0.00694
AGUCCAUUGGCGUAAUGGUAACGCGUCUCCCUCCUAAGGAGACGACUGCGGGUUCGAGUCCCGUAUGGGUCG [G1A U2G G6A A43C C66U A69G A70U]	-0.45
ACUCCAUUGGCGUAAUGGUAACGCGUCUCCCUCCUAAGGAGAAGAUUGCGGGUUCGAGUCCCGUAUGGGGUG [G1A U2C G6A C46U C66U A69G A70G C71U]	-0.0172
GUUCCUUUGGCGUAAUGGUAACGCGUCUCCCUCCUAAGGAGAAGAUUGCGGGUUCGAGUCCCGUAUGGGUCG [G6U C46U C66U A69G A70U]	-0.235
GUUCCAUUGGCGUAAUGGUAACGCGUUUCCCUCCUAAGGAGAAGAUUGCGGGUUCGAGUCCCGUAAGGAAUG [G6A C27U C46U C66A C71U]	-0.148
GUUCCUUUGGCGUAAUGGUAACGCGUUUCCCUCCUAAGGAGAAGACUGCGGGUUCGAGUCCCGUACGGGUUG [G6U C27U A69G A70U C71U]	-0.513
AGUCCAUUGGCGUAAUGGUAACGCGUUUCCCUCCUAAGGAGAAGAUUGCGGGUUCGAGUCCCGUAAGGAUCG [G1A U2G G6A C27U C46U C66A A70U]	-0.187
AGUCCUUUGGCGUAAUGGUAACGCGUCUCCCUCCUAAGGAGAAGAUUGCGGGUUCGAGUCCCGUAUGGAACG [G1A U2G G6U C46U C66U]	-0.14
GCUCCAUUGGCGUAAUGGUAACGCGUUUCCCUCCUAAGGAGACGAUUGCGGGUUCGAGUCCCGUAAGGAUCG [U2C G6A C27U A43C C46U C66A A70U]	-0.0497
GCUCCGUUGGCGUAAUGGUAACGCGUUUCCCUCCUAAGGAGAAGAUUGCGGGUUCGAGUCCCGUACGGGACG [U2C C27U C46U A69G]	-0.319
GGUCCAUUGGCGUAAUGGUAACGCGUCUCCCUCCUAAGGAGAAGAUUGCGGGUUCGAGUCCCGUAAGGAUCG [U2G G6A C46U C66A A70U]	-0.059
AUUCCUUUGGCGUAAUGGUAACGCGUUUCCCUCCUAAGGAGAAGAUUGCGGGUUCGAGUCCCGUACGGAAUG [G1A G6U C27U C46U C71U]	-0.239
GCUCCUUUGGCGUAAUGGUAACGCGUCUCCCUCCUAAGGAGACGAUUGCGGGUUCGAGUCCCGUACGGAGCG [U2C G6U A43C C46U A70G]	-0.113
AUUCCAUUGGCGUAAUGGUAACGCGUCUCCCUCCUAAGGAGACGACUGCGGGUUCGAGUCCCGUAAGGAUCG [G1A G6A A43C C66A A70U]	-0.201
AUUCCUUUGGCGUAAUGGUAACGCGUCUCCCUCCUAAGGAGAAGACUGCGGGUUCGAGUCCCGUAUGGGAUG [G1A G6U C66U A69G C71U]	-0.312
AGUCCAUUGGCGUAAUGGUAACGCGUCUCCCUCCUAAGGAGAAGAUUGCGGGUUCGAGUCCCGUAUGGAAUG [G1A U2G G6A C46U C66U C71U]	-0.301
AGUCCGUUGGCGUAAUGGUAACGCGUCUCCCUCCUAAGGAGACGACUGCGGGUUCGAGUCCCGUACGGGAUG [G1A U2G A43C A69G C71U]	-0.219
